The source made the active and inactive calls. The rule behind the calls is not given here.
Tests used:
Plasmodium berghei [1] = assay: Antimalarial activity against Plasmodium berghei infected in mouse assessed as change in mean survival time at 20 mg/kg (reference value: 6.2 +/- 0.5 days); format: functional
Plasmodium berghei [2] = assay: Antimalarial activity against Plasmodium berghei infected in mouse assessed as change in mean survival time at 40 mg/kg (reference value: 6.2 +/- 0.5 days); format: functional
Plasmodium berghei [3] = assay: Antimalarial activity against Plasmodium berghei infected in mouse assessed as change in mean survival time at 320 mg/kg (reference value: 6.2 +/- 0.5 days); format: functional
Plasmodium berghei [4] = assay: Antimalarial activity against Plasmodium berghei infected in mouse assessed as change in mean survival time at 160 mg/kg (reference value: 6.2 +/- 0.5 days); format: functional
Plasmodium berghei [5] = assay: Antimalarial activity against Plasmodium berghei infected in mouse assessed as change in mean survival time at 80 mg/kg (reference value: 6.2 +/- 0.5 days); format: functional
Plasmodium berghei [6] = assay: Antimalarial activity against Plasmodium berghei infected in mouse assessed as change in mean survival time at 1.25 mg/kg (reference value: 6.2 +/- 0.5 days); format: functional
Plasmodium berghei [7] = assay: Antimalarial activity against Plasmodium berghei infected in mouse assessed as change in mean survival time at 10 mg/kg (reference value: 6.2 +/- 0.5 days); format: functional
Plasmodium berghei [8] = assay: Antimalarial activity against Plasmodium berghei infected in mouse assessed as change in mean survival time at 5 mg/kg (reference value: 6.2 +/- 0.5 days); format: functional
Plasmodium berghei [9] = assay: Antimalarial activity against Plasmodium berghei infected in mouse assessed as change in mean survival time at 2.5 mg/kg (reference value: 6.2 +/- 0.5 days); format: functional
Plasmodium cynomolgi [10] = assay: Antimalarial activity against Plasmodium cynomolgi infected in rhesus monkey assessed as cured animal at 0.75 mg/kg qd for 7 days measured after 105 days in presence of chloroquine; format: functional, organism-based; design: dose 0.75 mg/kg
Outline: (§1)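 Test compounds were given as phosphate salts, with doses expressed as free base, once daily for 7 days together with chloroquine at 2.5 mg per kg body weight. An animal was scored as cured when thick blood films stayed parasite-negative for 105 days or more after the last dose.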

Plasmodium cynomolgi [11] = assay: Antimalarial activity against Plasmodium cynomolgi infected in rhesus monkey assessed as cured animal at 0.5 mg/kg qd for 7 days measured after 105 days in presence of chloroquine; format: functional, organism-based; design: dose 0.5 mg/kg; outline: as §1
Plasmodium cynomolgi [12] = assay: Antimalarial activity against Plasmodium cynomolgi infected in rhesus monkey assessed as cured animal at 0.375 mg/kg qd for 7 days measured after 105 days in presence of chloroquine; format: functional, organism-based; design: dose 0.375 mg/kg; outline: as §1
Plasmodium berghei [13] = assay: Antimalarial activity against Plasmodium berghei infected in mouse assessed as change in mean survival time at 640 mg/kg (reference value: 6.2 +/- 0.5 days); format: functional
Mus musculus [14] = assay: Toxicity in mouse infected with Plasmodium berghei assessed as mortality at 640 mg/kg after 2 to 5 days; format: organism-based; design: dose 640 mg/kg; conditions: in vivo
Mus musculus [15] = assay: Toxicity in mouse infected with Plasmodium berghei assessed as mortality at 320 mg/kg after 2 to 5 days; format: organism-based; design: dose 320 mg/kg; conditions: in vivo
Mus musculus [16] = assay: Toxicity in mouse infected with Plasmodium berghei assessed as mortality at 160 mg/kg after 2 to 5 days; format: organism-based; design: dose 160 mg/kg; conditions: in vivo
Plasmodium cynomolgi [17] = assay: Antimalarial activity against Plasmodium cynomolgi infected in rhesus monkey assessed as relapse time at 0.375 mg/kg qd for 7 days in presence of chloroquine; format: functional
Plasmodium cynomolgi [18] = assay: Antimalarial activity against Plasmodium cynomolgi infected in rhesus monkey assessed as relapse time at 0.5 mg/kg qd for 7 days in presence of chloroquine; format: functional
Rhesus monkey = assay: Toxicity in rhesus monkey at 0.375 to 0.75 mg/kg; format: organism-based, Macaca mulatta; design: dose 0.375-0.75 mg/kg; conditions: in vivo

Work on `CCCCCCCN(CCCCCCC)CC(O)c1cc2ccccc2c2cc(Br)ccc12` (racemic) yielded an MST (Plasmodium berghei [1]) of 2.9 days, an MST (Plasmodium berghei [2]; 40 mg/kg) of 6.9 days and an MST (Plasmodium berghei [3]; 320 mg/kg) of 25.9 days. The MST (Plasmodium berghei [4]; 160 mg/kg) was 15.3 days and the MST (Plasmodium berghei [5]; 80 mg/kg) was 11.3 days.

With `Nc1nc(N)c2c(n1)CCC(S(=O)(=O)c1ccc3ccccc3c1)C2` (racemic) the MST (Plasmodium berghei [6]) was 4.9 days, the MST (Plasmodium berghei [7]) was 11.9 days and the MST (Plasmodium berghei [8]) was 10.7 days. For the same molecule, the MST (Plasmodium berghei [9]) was 7.5 days.

`CCCCN(CCCC)CC(O)c1cc(-c2ccc(Cl)c(Cl)c2)nc2c(Cl)cc(Cl)cc12` (racemic) showed an MST (Plasmodium berghei [1]) of 14.9 days, an MST (Plasmodium berghei [2]; 40 mg/kg) of 11.9 days and an MST (Plasmodium berghei [6]) of 0.3 days. It also gave an MST (Plasmodium berghei [7]) of 10.7 days, an MST (Plasmodium berghei [8]) of 6.1 days and an MST (Plasmodium berghei [9]) of 4.1 days. The MST (Plasmodium berghei [5]; 80 mg/kg) was 22.9 days.

For `CCCCN(CCCC)CC(O)c1cc(-c2ccc(C(F)(F)F)cc2)nc(-c2ccc(C(F)(F)F)cc2)c1` (racemic), the MST (Plasmodium berghei [1]) was 8.6 days and the MST (Plasmodium berghei [7]) was 5.5 days.

For `COc1cc(NC(C)CCCN)c2ncccc2c1` (racemic), the Activity (Plasmodium cynomolgi [10]) was “Active”, the Activity (Plasmodium cynomolgi [11]) was “Active” and the Activity (Plasmodium cynomolgi [12]) was “inactive”.

For `CCCCN(CCCC)CCC(O)c1cc2c(Cl)cc(Cl)cc2c2cc(C(F)(F)F)ccc12` (racemic) [HALOFANTRINE], the MST (Plasmodium berghei [7]) was 14.9 days and the MST (Plasmodium berghei [8]) was 9.3 days.

`CCCCCCCN(CCCCCCC)CC(O)c1cc2ccccc2c2cc(Br)ccc12` (single isomer, unassigned; (+)) gave an MST (Plasmodium berghei [1]) of 0.5 days, an MST (Plasmodium berghei [2]; 40 mg/kg) of 1.7 days and an MST (Plasmodium berghei [13]) of 14.9 days. The MST (Plasmodium berghei [3]; 320 mg/kg) was 9.3 days, the MST (Plasmodium berghei [4]; 160 mg/kg) was 6.7 days and the MST (Plasmodium berghei [5]; 80 mg/kg) was 4.1 days.

`Nc1nc(N)c2c(n1)CCC(S(=O)(=O)c1ccc3ccccc3c1)C2` (single isomer, unassigned; (+)) showed an MST (Plasmodium berghei [1]) of 0.3 days, an MST (Plasmodium berghei [2]) of 1.7 days and an MST (Plasmodium berghei [3]) of 9.1 days. It also gave an MST (Plasmodium berghei [4]) of 6.9 days and an MST (Plasmodium berghei [5]) of 4.5 days.

`CCCCN(CCCC)CC(O)c1cc(-c2ccc(Cl)c(Cl)c2)nc2c(Cl)cc(Cl)cc12` (single isomer, unassigned; (+)) showed an MST (Plasmodium berghei [1]) of 10 days, an MST (Plasmodium berghei [2]; 40 mg/kg) of 11.8 days and an MST (Plasmodium berghei [6]) of 0.5 days. For the same molecule, the MST (Plasmodium berghei [7]) was 6.9 days, the MST (Plasmodium berghei [8]) was 3.5 days and the MST (Plasmodium berghei [9]) was 0.5 days.

With `Nc1nc(N)c2c(n1)CCC(S(=O)(=O)c1ccc3ccccc3c1)C2` (single isomer, unassigned; (-)) the MST (Plasmodium berghei [1]) was 11.3 days, the MST (Plasmodium berghei [6]) was 1.3 days and the MST (Plasmodium berghei [7]) was 7.1 days. The MST (Plasmodium berghei [8]) was 4.9 days, the Activity (Mus musculus [14]) was “Toxic” and the Activity (Mus musculus [15]) was “Toxic”. The Activity (Mus musculus [16]) was “Toxic” and the MST (Plasmodium berghei [9]) was 3.1 days.

Molecule `CCCCN(CCCC)CC(O)c1cc(-c2ccc(Cl)c(Cl)c2)nc2c(Cl)cc(Cl)cc12` (single isomer, unassigned; (-)) has an MST (Plasmodium berghei [1]) of 3.8 days, an MST (Plasmodium berghei [2]; 40 mg/kg) of 7.8 days and an MST (Plasmodium berghei [4]) of 12.8 days. For the same molecule, the MST (Plasmodium berghei [5]; 80 mg/kg) was 9 days.

`CCCCN(CCCC)CC(O)c1cc(-c2ccc(C(F)(F)F)cc2)nc(-c2ccc(C(F)(F)F)cc2)c1` (single isomer, unassigned; (-)) showed an MST (Plasmodium berghei [1]) of 3.1 days, an MST (Plasmodium berghei [2]; 40 mg/kg) of 10.5 days and an MST (Plasmodium berghei [7]) of 1.3 days. For the same molecule, the MST (Plasmodium berghei [4]) was 19.9 days and the MST (Plasmodium berghei [5]; 80 mg/kg) was 13.1 days.

With `COc1cc(NC(C)CCCN)c2ncccc2c1` (single isomer, unassigned; (-)) the Activity (Plasmodium cynomolgi [10]) was “Active”.

Molecule `COc1cc(NC(C)CCCN)c2ncccc2c1.O=P(O)(O)O.O=P(O)(O)O` (single isomer, unassigned; (-)) [PRIMAQUINE PHOSPHATE] has a Time (Plasmodium cynomolgi [17]) of 11 days and a Time (Plasmodium cynomolgi [18]) of 16 days.

Work on `CCCCN(CCCC)CC(O)c1cc(-c2ccc(C(F)(F)F)cc2)nc(-c2ccc(C(F)(F)F)cc2)c1` (stereo in doubt; (+)-2) yielded an MST (Plasmodium berghei [1]) of 10.7 days, an MST (Plasmodium berghei [2]; 40 mg/kg) of 18.1 days and an MST (Plasmodium berghei [7]) of 3.9 days. The MST (Plasmodium berghei [5]; 80 mg/kg) was 25.6 days.

With `COc1cc(NC(C)CCCN)c2ncccc2c1` (stereo in doubt; (+)-5) the Activity (Plasmodium cynomolgi [10]) was “Active”.

For `COc1cc(NC(C)CCCN)c2ncccc2c1.O=P(O)(O)O.O=P(O)(O)O` (stereo in doubt; (+)-5) [PRIMAQUINE PHOSPHATE], the Time (Plasmodium cynomolgi [17]) was 10 days, the Time (Plasmodium cynomolgi [18]) was 28 days and the Activity (Rhesus monkey) was “Toxic”.

Work on `CCCCN(CCCC)CCC(O)c1cc2c(Cl)cc(Cl)cc2c2cc(C(F)(F)F)ccc12` (stereo in doubt; (+)-8) [HALOFANTRINE] yielded an MST (Plasmodium berghei [1]) of 11.1 days, an MST (Plasmodium berghei [2]; 40 mg/kg) of 14.5 days and an MST (Plasmodium berghei [6]) of 0.5 days. For the same molecule, the MST (Plasmodium berghei [7]) was 10.3 days, the MST (Plasmodium berghei [8]) was 7.5 days and the MST (Plasmodium berghei [9]) was 3.1 days. It also gave an MST (Plasmodium berghei [5]; 80 mg/kg) of 16.9 days.

Molecule `CCCCCCCN(CCCCCCC)CC(O)c1cc2ccccc2c2cc(Br)ccc12` (stereo in doubt; (-)-3) has an MST (Plasmodium berghei [1]) of 0.3 days, an MST (Plasmodium berghei [2]; 40 mg/kg) of 2.1 days and an MST (Plasmodium berghei [13]) of 11.1 days. For the same molecule, the MST (Plasmodium berghei [3]; 320 mg/kg) was 6.1 days, the MST (Plasmodium berghei [4]; 160 mg/kg) was 5.3 days and the MST (Plasmodium berghei [5]; 80 mg/kg) was 3.9 days.

For `CCCCN(CCCC)CCC(O)c1cc2c(Cl)cc(Cl)cc2c2cc(C(F)(F)F)ccc12` (stereo in doubt; (-)-8) [HALOFANTRINE], the MST (Plasmodium berghei [1]) was 8.9 days, the MST (Plasmodium berghei [2]; 40 mg/kg) was 12.5 days and the MST (Plasmodium berghei [6]) was 0.1 days. The MST (Plasmodium berghei [7]) was 5.1 days, the MST (Plasmodium berghei [8]) was 1.5 days and the MST (Plasmodium berghei [9]) was 0.3 days. It also gave an MST (Plasmodium berghei [5]; 80 mg/kg) of 13.2 days.

Source: ChEMBL document CHEMBL3244007, “Resolution of antimalarial agents via complex formation with alpha-(2,4,5,7-tetranitro-9-fluorenylideneaminooxy) propionic acid” (J Med Chem, 1978)
